CHO parental Ca – ATP-evoked calcium signal inhibitors, parental CHO, primary screen, counter-screen for OX1R antagonist project, cell-based, fluorescence, Fluo-8 calcium dye | parental CHO-K1, ATP-induced calcium, Fluo-8 fluorescence | AID 463079, 2010 | 330,000 tested, 0.63% active | inhibition, % at 5.6 µM;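 active = inhibition above that plate's mean sample inhibition plus 3 SD, cut at about 26% in these data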;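 note: 0% = ATP-challenged DMSO wells and 100% = DMSO wells without ATP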
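Assay system: parental CHO cells; Read-out basis: percent inhibition of ATP-evoked calcium rise, normalized to controls; Benchmarks: ATP and no-ATP DMSO wells; Compound dosing: single nominal dose of 5.6 µM per compound; Signal: Fluo-8 calcium dye fluorescence; Also added: ATP as calcium-mobilizing challenge; Repeats: singlicate.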
GPR7 antagonist – GPR7 receptor antagonists, primary screen, cell-based, fluorescence, single concentration | inhibition, % at 4.4 µM | 290,000 tested, 1.1% active | Neuropeptides B/W receptor type 1 (Homo sapiens), P48145 | GPR7-expressing cells, fluorescence antagonist assay; in the data active = inhibition above about 16%, passing the limit was not always enough;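 note: cells stimulated with the agonist NPW; 0% = agonist with vehicle and 100% = vehicle without agonist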
Target sequence (P48145 whole entry, looked up): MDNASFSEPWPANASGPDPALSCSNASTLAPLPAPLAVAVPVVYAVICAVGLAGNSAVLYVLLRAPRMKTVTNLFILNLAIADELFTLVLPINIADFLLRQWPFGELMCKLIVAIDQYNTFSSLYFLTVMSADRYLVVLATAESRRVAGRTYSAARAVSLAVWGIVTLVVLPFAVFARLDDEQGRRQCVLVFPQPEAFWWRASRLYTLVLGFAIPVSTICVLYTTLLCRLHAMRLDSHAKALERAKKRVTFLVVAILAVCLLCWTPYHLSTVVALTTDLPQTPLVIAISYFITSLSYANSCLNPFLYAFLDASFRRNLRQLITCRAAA
OX1R antag-1 – antagonists of human orexin 1 receptor (OX1R). Orexin/Hypocretin receptor type 1 (Homo sapiens), O43613. OX1R-expressing cells, FRET antagonist read-out. inhibition, % at 6.6 µM. 330,000 tested, 1.8% active; in the data active = inhibition mostly above about 38%, no sharp cut-off; inactive = mostly below about 40%;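 note: 0% = agonist challenge alone and 100% = reference antagonist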
Target sequence (O43613 whole entry, looked up): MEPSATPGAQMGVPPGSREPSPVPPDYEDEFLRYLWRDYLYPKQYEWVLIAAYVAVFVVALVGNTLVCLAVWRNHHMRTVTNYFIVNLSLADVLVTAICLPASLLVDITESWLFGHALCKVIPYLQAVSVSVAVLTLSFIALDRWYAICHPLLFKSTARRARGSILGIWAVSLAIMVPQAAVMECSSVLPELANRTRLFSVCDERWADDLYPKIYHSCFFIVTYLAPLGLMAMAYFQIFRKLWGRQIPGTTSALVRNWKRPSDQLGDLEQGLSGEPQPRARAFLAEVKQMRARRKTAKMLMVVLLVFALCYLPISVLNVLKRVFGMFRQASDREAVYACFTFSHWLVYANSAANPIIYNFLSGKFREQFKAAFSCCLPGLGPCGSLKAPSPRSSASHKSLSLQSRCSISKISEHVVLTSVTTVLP
OX1R antag-2 – OX1R (HCRTR1) antagonists, primary screen, fluorescence, CHO/OX1R cells, Fluo-8 calcium, orexin A; Orexin/Hypocretin receptor type 1 (Homo sapiens), O43613; Fluo-8 calcium fluorescence; inhibition, % at 5 µM; 330,000 tested, 0.43% active; AID 434989, 2010;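 active = inhibition above its plate's threshold, mean inhibition of all tested compounds on the plate plus 3 SD, cut at about 37% in these data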;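 note: 0% = orexin A challenge wells and 100% = SB-334867-A antagonist wells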
TRPML3 agonist – human TRPML3 channel agonists, primary screen, cell-based, HEK293 TRPML3-YFP, Fluo-8 calcium fluorescence, 3 µM; AID 1448, 2008; 100% = the carbachol control signal; 220,000 tested, 0.29% active; activation, % at 3 µM; Mucolipin-3 (Homo sapiens), Q8TDD5;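 active = activation above its plate's cutoff, the mean activation of the plate's test wells plus 3 SD, cut at about 12% in these data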;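 note: 0% = DMSO only wells and 100% = carbachol wells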
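Test system: HEK293 cells stably carrying human TRPML3-YFP; Doses: single dose, 3 µM final nominal compound, 0.3% DMSO final; Schedule: dye loading 1 h 37 °C then 30 min ambient, 125 s read; Technique: Fluo-8 calcium fluorescence; Benchmarks: high control carbachol 87 µM, low control DMSO.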
zfTRPN1 agonist – zebrafish TRPN1 channel agonists, primary screen, cell-based, HEK293, calcium fluorescence; 220,000 tested, 0.18% active; HEK293 zebrafish TRPN1-YFP, Fluo-8 calcium fluorescence; 100% = response to 87 µM carbachol; transient receptor potential cation channel N1 (TRPN1/NompC), Danio rerio; activation, % at 3 µM;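 active = activation above its plate's cutoff, the mean activation of test wells on that plate plus 3 SD, cut at about 19% in these data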;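 note: 0% = DMSO alone and 100% = 87 µM carbachol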
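Assay system: Zebrafish TRPN1-YFP in HEK293 cells | Incubation: Dye loading 1 h at 37 °C, then 30 min room temperature | Measured by: Kinetic Fluo-8 fluorescence, ex 470-495, em 515-575 nm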
OX1R HTRF confirm – OX1R (HCRTR1) antagonists, confirmation, cell-based, HTRF | shares compounds with OX1R antag-1 | OX1R-expressing cells, HTRF antagonist assay | inhibition, % at 6.6 µM | 1,800 tested, 49% active | AID 492964, 2010; in the data active = inhibition above about 55%;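 note: CHO cells expressing OX1R stimulated with orexin A at about EC80; 0% = agonist challenge alone and 100% = reference antagonist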
CHO-K1 HTRF – signal inhibition in parental CHO-K1 cells, counter-screen for OX1R antagonist project, cell-based, HTRF; HTRF counterscreen; AID 493232, 2011; inhibition, % at 6.6 µM; shares compounds with OX1R antag-1; 1,800 tested, 48% active; in the data active = inhibition above about 17%;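 note: 0% = agonist challenge with vehicle and 100% = vehicle alone without agonist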
Active calls of the source: *; · = no result shown; + = active, no number. Shown are actives, neighbours in structure and some others; about 3.2% of the full set was active somewhere.

SMILES | CHO parental Ca | GPR7 antagonist | OX1R antag-1 | OX1R antag-2 | TRPML3 agonist | zfTRPN1 agonist | OX1R HTRF confirm | CHO-K1 HTRF
CCCNC(=O)c1nc(C)n(-c2ccc([N+](=O)[O-])cc2)n1 | -9 | -10 | 137* | -8 | 1 | 1 | 71* | 52*
CCNc1ccc(S(=O)(=O)N(C)C)cc1NCC(=O)Nc1ccccc1Cl | -19 | -1 | 8 | -1 | 2 | 2 | · | ·
O=Nc1ccc(O)c2ncccc12 | -7 | -11 | 105* | 0 | 1 | 0 | 45 | 39*
NS(=O)(=O)c1ccc(NN=C2CCN(Cc3ccccc3)CC2)c([N+](=O)[O-])c1 | -3 | -11 | 83* | 8 | 0 | -1 | 19 | 7
O=C1C(=O)N(CCN2CCOCC2)C(c2ccccn2)/C1=C(/O)c1ccccc1 (stereo unspecified) | -7 | -16 | 178* | -5 | 0 | 2 | 26 | 36*
COc1ccc(OC)c(Nc2nc(N)nc(-c3cc4ccccc4o3)n2)c1 | 16 | -3 | 80* | 12 | 1 | -1 | 34 | 12
COc1ccc(-c2nn(CCC(=O)O)cc2/C=C2\SC(N)=NC2=O)cc1 | 0 | -6 | 77* | 22 | 1 | 1 | 41 | 31*
CC(=O)NC1=C(NC2CCS(=O)(=O)C2)C(=O)c2ccccc2C1=O (stereo unspecified) | -7 | -4 | 141* | -4 | 0 | 0 | 69* | 94*
CC(C)CN(C(=O)CCNC(=O)c1ccc([N+](=O)[O-])cc1)C1CCS(=O)(=O)C1 (stereo unspecified) | -13 | · | 35 | -12 | · | · | · | ·
O=C1OCCN1/N=C/c1ccc([N+](=O)[O-])o1 | -13 | -3 | 79* | 14 | 0 | 1 | 60* | 93*
Cc1c(CCOC(=O)c2cc([N+](=O)[O-])cc([N+](=O)[O-])c2)sc[n+]1CCCCS(=O)(=O)[O-] | -2 | -11 | 174* | -4 | 1 | 0 | 72* | 85*
Cc1cccn2cc(-c3cccc(NC(=O)c4cccs4)c3)nc12 | -24 | 3 | 111* | -4 | -1 | 0 | 93* | -1
CN(CC(=O)Nc1ccc(Cl)c(C(F)(F)F)c1)C(=O)c1ccc2c(c1)NC(=O)CS2 | 5 | · | 1 | -8 | · | · | · | ·
O=C(Nc1cccc(Cl)c1)c1nc[nH]c1C(=O)N1CCN(c2ccccc2)CC1 | -10 | · | 1 | -9 | · | · | · | ·
O=C(NN1C(=O)/C(=C/c2ccc(O)c([N+](=O)[O-])c2)SC1=S)c1ccccc1Cl | -15 | -5 | 112* | -29 | 0 | 0 | 55* | 17*
CSc1ccc(S(=O)(=O)NCC(=O)OCC(=O)N(C)C2CCCCC2)cc1[N+](=O)[O-] | -19 | · | 39 | -27 | · | · | · | ·
Cc1ccsc1C(=O)OCC(=O)Nc1nnc(-c2ccccc2)o1 | -19 | · | 78* | -11 | · | · | 38 | -7
COc1ccc(C(CNC(=O)c2oc3c(Cl)cccc3c2C)N2CCCC2)cc1 (stereo unspecified) | -28 | · | 20 | -26 | · | · | · | ·
O=C1C(Cl)=C(NCCN2CCCCC2)C(=O)c2ccccc21 | 8 | 0 | 90* | -11 | 1 | 0 | 68* | 71*
COc1cc(/C=C2\C(=O)N(c3ccccc3)N=C2C)ccc1Oc1ccc([N+](=O)[O-])cc1[N+](=O)[O-] | 8 | -15 | 23 | 9 | 1 | 1 | · | ·
Cn1c(CC(=O)NNC(=O)c2ccc(F)cc2Cl)nc2ccccc21 | -9 | · | 2 | 9 | · | · | · | ·
Cc1ccc2c(c1)c1nc3ccccc3nc1n2C | -17 | -20 | 94* | 10 | · | · | 91* | 5
O=c1c([N+](=O)[O-])cccn1Cc1ccccc1Cl | -8 | -1 | 79* | -8 | 1 | 0 | 45 | 27*
Cc1ccccc1NC(=S)N1CCC(NC(=O)c2ccco2)CC1 | 11 | -11 | 1 | -3 | 1 | 0 | · | ·
COc1cccc2cc(-c3nc4ccccc4o3)c(=O)oc12 | -22 | 0 | 123* | 0 | 1 | 2 | 25 | 18*
SMILES | CHO parental Ca | GPR7 antagonist | OX1R antag-1 | OX1R antag-2 | TRPML3 agonist | zfTRPN1 agonist | OX1R HTRF confirm | CHO-K1 HTRF
CCc1ccccc1NC(=O)c1ccc(Cn2cc([N+](=O)[O-])cn2)cc1 | -1 | 12 | 16 | 7 | 3 | 5 | · | ·
C=CCNC(=S)N/N=C(\C)c1cccnc1 | -2 | -16 | 104* | -20 | 0 | 0 | 13 | 2
CC(NC(=O)C1(c2cccs2)CCOCC1)c1ccccc1 (stereo unspecified) | -1 | 4 | -6 | 0 | 1 | 0 | · | ·
Cn1c2ccccc2c(=O)c2cc(C#Cc3ccccn3)ccc21 | -10 | 5 | 90* | 29 | · | · | 94* | 11
CSc1nsc(SCC(=O)Nc2ccc(Cl)c(C(=O)O)c2)n1 | -2 | -7 | 10 | -10 | · | · | · | ·
Cc1c(C(=O)Nc2nccs2)oc2c(Cl)cccc12 | -16 | · | 77* | -4 | · | · | 67* | 14
COc1ccc(OCc2nc(-c3ccc(F)c(F)c3)cs2)cc1 | -15 | -3 | 12 | -9 | 1 | 1 | · | ·
CCN1C(=O)[C@H]2[C@@H](c3ccc(-c4ccc(F)cc4)cc3)N[C@@](CC(C)C)(C(=O)OC)[C@H]2C1=O | -16 | · | 18 | -24 | · | · | · | ·
COc1ccc(/C(O)=C2/C(=O)C(=O)N(CCN3CCOCC3)C2c2ccccn2)cc1OC (stereo unspecified) | -10 | -10 | 135* | -10 | 1 | -1 | 29 | 28*
COc1ccc(Nc2ncnc3c2oc2ccccc23)cc1 | -9 | -7 | 83* | -8 | -1 | -1 | 62* | 11
CN(C)CCOC(=O)c1ccc2c(c1)S(=O)(=O)c1ccccc1C2=O | -6 | -9 | 108* | 0 | 0 | 2 | 53 | 58*
CCN(CC(=O)Nc1cccc(OC)c1)C(=O)c1cnc(Cl)c(Cl)c1 | -3 | -4 | 5 | -8 | · | · | · | ·
CC(=O)Nc1ccc2c3c(cccc13)C(=O)N(c1ccccc1)C2=O | 1 | -12 | 110* | -13 | 1 | 0 | 41 | 63*

Screening data (PubChem BioAssay)
